S1P1 ag-PAM = activates or potentiates agonism at human S1P1 receptor; P21453; 56,000 tested, 0.57% active; activation, % at 9.5 µM; S1P1 CRE-bla cells, forskolin, beta-lactamase FRET, potentiator mode; S1P1 agonist co-added at EC20, 2 nM; 100% = saturating reference agonist, 0% = basal; AID 449;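 active = activation above a cutoff set at the mean activation of all tested compounds plus 3 SD, cut at about 54% in these data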;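 note: forskolin at 4 µM as EC80 and the EC20 agonist is SEW2871; 100% = SEW2871 at its EC100 plus forskolin at EC80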
Target sequence (P21453 whole entry, looked up): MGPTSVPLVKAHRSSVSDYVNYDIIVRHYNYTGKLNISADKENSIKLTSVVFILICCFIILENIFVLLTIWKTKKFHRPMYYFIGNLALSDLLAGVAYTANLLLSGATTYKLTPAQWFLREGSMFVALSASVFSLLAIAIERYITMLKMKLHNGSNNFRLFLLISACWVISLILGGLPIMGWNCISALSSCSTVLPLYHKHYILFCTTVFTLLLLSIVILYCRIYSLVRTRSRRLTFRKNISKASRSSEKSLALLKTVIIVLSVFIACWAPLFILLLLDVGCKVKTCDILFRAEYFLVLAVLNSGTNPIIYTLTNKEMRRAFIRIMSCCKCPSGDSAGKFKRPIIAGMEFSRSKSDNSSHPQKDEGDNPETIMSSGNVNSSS
S1P3 ag = activates the human S1P3 receptor | Q99500 | S1P3 NFAT-BLA reporter cells, agonism, FRET ratio; relative to 1 µM S1P, basal subtracted | activation, % at 4.5 µM | 60,000 tested, 0.1% active | AID 373;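 active = activation above the screen-wide mean plus 3 SD, cut at about 4.5% in these data, passing the limit was not always enough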
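Material: Human S1P3 NFAT-BLA reporter CHO cells | Incubation: Overnight plating, 4 h compound 37 °C, 2 h substrate RT | Signal: FRET β-lactamase substrate fluorescence, excitation 405 nm, 460/535 nm emission ratio, background-subtracted | Compound: 4.5 µM final, single dose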
M1 antagonist = antagonists of rat M1 muscarinic receptor. CHO-M1 cells, Fluo-4 calcium, ACh EC80 antagonist mode; active compounds read low. B-score at 10 µM. 64,000 tested, 3.4% active. AID 628;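 active = calcium fluorescence response, raw or row-and-column corrected B-score, differing from the plate sample mean either way at a set confidence level, mostly lower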
D1 mod = allosterically modulates the human D1 dopamine receptor. HEK293 D1, CRE-luciferase, dopamine EC30 potentiation; actives deviate in either direction. B-score at 10 µM. 58,000 tested, 5.9% active;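 active = luminescence count or its row- and column-corrected plate score outside the 99.7% band of the plate's sample wells, on either side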
M1 agonist = activates the M1 muscarinic receptor | B-score at 10 µM | CHO-M1 cells, Fluo-4 calcium fluorescence, agonist mode; active compounds read high | 64,000 tested, 3% active;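 active = fluorescence rise, raw or as B-score row- and column-corrected plate score, outside the 99.7% band of its plate's samples, either direction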
TNAP act DEA = activates human TNAP at intermediate phosphate acceptor concentration; P05186; purified TNAP, CDP-star luminescence, 100 mM DEA, 30 min; active compounds read high; scale: 0 levamisole-inhibited, 1 vehicle-only enzyme; activation factor at 20 µM; 64,000 tested, under 10 active; AID 813;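 active = activation factor of at least 2 at 20 µM, relative to controls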
D1 mod confirm = confirmation of human D1 dopamine receptor allosteric modulators. AID 642. shares compounds with D1 mod. luminescence at 10 µM. 2,200 tested, 88% active. HEK293 D1 CRE-luciferase, dopamine EC30 potentiation; active compounds read high;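 active = luminescence in either of two replicates above the same-plate mean plus 3 SD of the low-dose dopamine control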
D1 no dopamine = activates D1 CRE-luciferase signal without dopamine present | shares compounds with D1 mod | HEK293 D1 CRE-luciferase, luminescence, no dopamine; active compounds read high | luminescence at 10 µM | 1,900 tested, 0.8% active; in the data active = luminescence above about 3900
Isoprot counter = counter-screen for D1 modulators: isoproterenol response in HEK293 cells; AID 647; shares compounds with D1 mod; luminescence at 10 µM; 2,200 tested, 63% active; HEK293 D1 CRE-luciferase, isoproterenol EC30 counter-screen; active compounds read high;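 active = luminescence in either replicate above plate mean of wells with a partly effective reference agonist dose plus 3 SD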;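 note: isoproterenol raises cAMP through native beta-adrenoceptor Gs so signal bypasses D1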
* hit, by the source's call; · = no result given. Compounds with a hit are over-represented: about 11% of the library has one in this group of screens.

SMILES | S1P1 ag-PAM | S1P3 ag | M1 antagonist | D1 mod | M1 agonist | TNAP act DEA | D1 mod confirm | D1 no dopamine | Isoprot counter
Cc1ccc(C)c(CSc2nnc(-c3ccccn3)n2N)c1 | -11 | 0 | -0.0096 | 0.5 | 0.36 | 0.9 | · | · | ·
CCN(CCCNC(=O)COc1cc(=O)n(CC)c2ccccc12)Cc1ccccc1 | -24 | 0 | -1 | -1.9 | -0.19 | 0.9 | · | · | ·
Cc1nc(N2CCOCC2)c2oc3ccccc3c2n1 | -56 | 0 | -0.25 | 4.6* | 0.17 | 1 | 13356* | 1720 | 3340*
CN(C(=O)CSc1nc(N)nn1-c1ccccc1)c1ccccc1 | -19 | 0 | 0.054 | 11* | -0.68 | 1 | 6016 | 1696 | 2588
Cc1oc(C)c2c(=O)ccc3c(c12)OC(N)=C(C#N)C3c1ccc(F)cc1 (stereo not given) | -14 | 0 | -0.58 | -0.61 | 0.92 | 0.9 | · | · | ·
O=C(CSc1nnc2scc(-c3ccc(Cl)cc3)n12)NCc1ccc2c(c1)OCO2 | · | -1 | -0.023 | 6.3* | 0.42 | 0.9 | 13884* | 1740 | 6312*
N#Cc1cc2c(=O)n3ccccc3nc2n(Cc2cccnc2)c1=N | · | · | -0.041 | 0.8 | 0.31 | 0.9 | · | · | ·
CCOc1ccc(-c2nnn(CC(=O)NCc3ccc(OC)cc3)n2)cc1OCC | -4 | 0 | 1.4 | 5.3* | -0.79 | 0.9 | 6444* | 1592 | 2528
CCn1c(=O)cc(SCC(=O)N2CCCCC2)c2ccccc21 | · | · | -0.27 | · | 0.38 | 1 | · | · | ·
COc1cc2c(cc1OC)C1=C(C#N)CC/C(=N\S(=O)(=O)c3ccccc3)N1CC2 | -34 | 2 | -0.019 | 8.7* | 1.6 | 1 | 18960* | · | 16484*
N#CC(C(=O)NCCc1ccccc1)c1nc2ccccc2nc1N1CCOCC1 (stereo not given) | 2 | 0 | -0.52 | 0.25 | -0.27 | 0.8 | · | · | ·
CC(C)c1ccc2oc(-c3ccc(NC(=O)c4ncn[nH]4)cc3)nc2c1 | 55 | 8 | 0.44 | -0.29 | -0.65 | 1 | · | · | ·
CCOC(=O)c1cc(-c2nnc(-c3ccc(Oc4ccccc4)cc3)o2)c(C)nc1C | 0 | 0 | 0.11 | 0.74 | -0.93 | 0.9 | · | · | ·
COc1ccc(OC)c(NC(=O)CN(c2ccc(OC)c(Cl)c2)S(C)(=O)=O)c1 | -7 | 0 | -0.077 | 4* | -0.62 | 0.9 | 16872* | 1728 | 4068*
O=C(CC1(O)C(=O)Nc2cc(Cl)cc(Cl)c21)c1ccncc1 (stereo not given) | 26 | -2 | · | 3.5* | · | 0.8 | 7604 | 1960 | 2456
O=c1c2cc(-c3ccccc3)sc2ncn1/N=C/c1ccco1 | · | -1 | 0.8 | 0.79 | -0.29 | 1 | · | · | ·
Cc1cc2c(c(N)n1)c(=O)oc1ccccc12 | -23 | -1 | -0.33 | 22* | -0.33 | 0.9 | 19088* | · | 5100*
CC(C)N1C(=S)SC2CS(=O)(=O)C=C21 (stereo not given) | 6 | -1 | 0.036 | 0.72 | 0.48 | 1 | · | · | ·
CNC[C@H](O)c1cccc(O)c1 | 14 | -4 | -0.5 | 17* | 0.44 | 0.9 | 11024* | 5672* | 16336*
Cc1cc(C(=O)COC(=O)c2ccc3c(c2)OCO3)c(C)n1Cc1cccs1 | 37 | 0 | 0.056 | 0.05 | -0.42 | 1 | · | · | ·
c1csc(-c2nn3c(C4COc5ccccc5O4)nnc3s2)c1 (stereo not given) | -57 | -1 | -0.15 | 8.6* | -0.64 | 0.9 | 18120* | 1676 | 4616*
COc1ccc(N2CCN(C(c3ccccc3)c3nnnn3Cc3ccc(F)cc3)CC2)cc1 (stereo not given) | 6 | -2 | -0.029 | -0.52 | -0.47 | 0.9 | · | · | ·
CCNC(=O)CC1C(=O)N(c2ccc(F)cc2)C(=O)N1CCC(C)C (stereo not given) | · | · | 0.93 | -0.18 | 0.051 | 1 | · | · | ·
C=CCSc1nc2c(c(=O)[nH]c(=O)n2C)n1C/C=C(/C)Cl | -18 | -1 | -0.57 | 19* | -0.6 | 0.9 | 20956* | · | 5232*

Compound activity: PubChem, several laboratories
